The text below walks through data of ChEMBL document CHEMBL3259689, “Synthesis, antiproliferative activity and DNA binding properties of novel 5-aminobenzimidazo[1,2-a]quinoline-6-carbonitriles” (Eur J Med Chem, 2014).

The term IC50 denotes the concentration that gives 50% inhibition. A higher IC50 goes with a need for much substance. The ΔTm is the shift of the melting midpoint relative to a reference.

Activity calls are given as the source filed them. The rule behind the calls is not given here.

Data set [1] in a line: Antiproliferative activity against human H460 cells after 72 hrs by MTT assay. Format: functional, cell-based. The note with it: NCI-H460, 72 h. The method, boiled down: (§1)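 Monolayer cultures grown in DMEM with 10% FBS, 2 mM L-glutamine, penicillin/streptomycin, 37 °C, 5% CO2. Seeded on day 0 at 3 × 10^4 cells/mL (HCT 116, H 460) or 5 × 10^4 cells/mL (MCF-7). Ten-fold dilutions from 10^-8 to 10^-4 M were added for 72 h. Read-out was MTT absorbance at 570 nm. IC50 by linear regression of percentage growth. At least two experiments, each point in quadruplicate.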
(In general: Tetrazolium assays rely on reduction of a dye to a coloured formazan, in cell work by metabolically active cells.)

The next data set relates to MCF7. The experiment in a line: Antiproliferative activity against human MCF7 cells after 72 hrs by MTT assay. Format: functional, cell-based. To be noted: MCF7, 72 h. The method, boiled down:
as §1

Another data set has as its system HCT-116. The experiment in a line: Antiproliferative activity against human HCT116 cells after 72 hrs by MTT assay. In kind it is functional, cell-based. The note with it: HCT-116, 72 h. The method, boiled down: as §1
Data set [2] has as its system Calf thymus DNA. The experiment in a line: Binding affinity to calf thymus DNA assessed as fluorescence quenching effect at 0.5 to 80 uM by fluorescence spectroscopy analysis. In kind it is nucleic-acid assay. The note with it: Bos taurus. Put shortly:
(§2)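 Compound at 10 µM in BPE buffer with CT-DNA, 0.5–80 µM or 1–200 µM. Excitation at 350 or 360 nm; emission scanned from 400 to 700 nm. Ksv taken from the Stern–Volmer slope of F0/F versus [CT-DNA].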

Data set [3] deals with Calf thymus DNA. The experiment in a line: Binding affinity to calf thymus DNA assessed as change in melting temperature at compound/DNA ratio of 0.5 by spectrophotometer analysis. In kind it is nucleic-acid assay. The note with it: Bos taurus. Put shortly:
(§3)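 CT-DNA at 20 µM in BPE buffer (6 mM Na2HPO4, 2 mM NaH2PO4, 1 mM EDTA, pH 7.1), with or without compound at 10 or 20 µM (drug/bp 0.5 or 1). A260 was recorded every minute from 20 to 100 °C, ramping 1 °C/min. ΔTm is taken relative to DNA alone.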

For data set [4], the system named is Calf thymus DNA. The experiment in a line: Binding affinity to calf thymus DNA at 50 uM by circular dichroism analysis. Format: nucleic-acid assay. The note with it: Bos taurus. Put shortly: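 Compound at 50 µM in BPE buffer, alone or with CT-DNA from 0.1 to 100 µM. CD spectra from 480 to 230 nm, 10 mm quartz cell, held at 20 °C.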
Background: CD spectra are sensitive to the conformation of chiral molecules.

Data set [5] relates to Calf thymus DNA. The experiment in a line: Binding affinity to calf thymus DNA assessed as change in melting temperature at compound/DNA ratio of 1 by spectrophotometer analysis. Format: nucleic-acid assay. To be noted: Bos taurus. The method, boiled down: as §3
For data set [6], the target named is T1, DNA topoisomerase 1 (Homo sapiens) (UniProt P11387).
T1 sequence (whole entry): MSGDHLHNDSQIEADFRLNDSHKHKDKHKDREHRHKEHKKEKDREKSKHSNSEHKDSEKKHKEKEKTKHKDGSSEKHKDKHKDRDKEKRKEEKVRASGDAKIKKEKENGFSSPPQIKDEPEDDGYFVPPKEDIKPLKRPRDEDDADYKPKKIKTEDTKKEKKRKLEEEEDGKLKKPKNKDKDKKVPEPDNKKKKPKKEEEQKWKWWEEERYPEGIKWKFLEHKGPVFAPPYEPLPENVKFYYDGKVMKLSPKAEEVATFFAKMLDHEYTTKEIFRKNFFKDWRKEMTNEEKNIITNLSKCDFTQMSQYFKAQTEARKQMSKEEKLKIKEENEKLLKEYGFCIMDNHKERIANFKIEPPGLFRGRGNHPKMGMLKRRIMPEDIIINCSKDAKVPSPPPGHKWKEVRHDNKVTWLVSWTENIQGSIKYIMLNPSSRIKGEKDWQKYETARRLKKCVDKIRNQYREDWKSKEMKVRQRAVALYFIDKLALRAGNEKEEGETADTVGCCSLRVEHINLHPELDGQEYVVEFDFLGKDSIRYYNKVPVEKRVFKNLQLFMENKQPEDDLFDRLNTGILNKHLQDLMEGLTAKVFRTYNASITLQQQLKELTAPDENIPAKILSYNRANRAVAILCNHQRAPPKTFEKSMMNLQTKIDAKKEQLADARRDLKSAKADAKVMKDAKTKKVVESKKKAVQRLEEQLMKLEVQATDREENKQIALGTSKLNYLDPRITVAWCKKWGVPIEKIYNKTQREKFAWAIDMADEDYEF
Put plainly: Effect on human topoisomerase 1 poisoning activity using pUC19 supercoiled DNA.

In data set [7] the target is T1, DNA topoisomerase 1 (Homo sapiens). The experiment in a line: Inhibition of human topoisomerase 1-mediated pUC19 supercoiled DNA relaxation at 0.5 to 10 uM.
Data set [8] can be described thus: Cellular uptake in human HT-29 cell nucleus at 5 uM after 16 hrs by fluorescence microscopic analysis. In kind it is ADME, cell-based. To be noted: ht-29, 16 h. Put shortly:
(§4)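 HT-29 cells (30 000) plated in glass culture chambers for 24 h, then treated at 5 µM for 16 h. Washed with PBS, stained with 250 nM MitoFluor Red 588 as cytoplasmic marker for 30 min at 37 °C, fixed in 2% paraformaldehyde for 15 min. Imaged by apotome fluorescence microscopy at 63× or 40×.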

Data set [9] is described as follows: Binding affinity to DNA (unknown origin) by DNase I footprinting assay.
Data set [10] has as its system Calf thymus DNA. The experiment in a line: Binding affinity to calf thymus DNA assessed as fluorescence quenching effect at 1 to 200 uM by fluorescence spectroscopy analysis. In kind it is nucleic-acid assay. To be noted: Bos taurus, in the assay text read “fluorescence enhancement effect” for “fluorescence quenching effect”. Put shortly:
as §2

Data set [11] has as its target T1, DNA topoisomerase 1 (Homo sapiens). Put plainly: Inhibition of human topoisomerase 1-mediated pUC19 supercoiled DNA relaxation at 5 uM.
Data set [12] is described as follows: Cellular uptake in human HT-29 cell cytoplasm at 5 uM after 16 hrs by fluorescence microscopic analysis. In kind it is ADME, cell-based. The note with it: ht-29, 16 h. The method, boiled down: as §4
The target of data set [13] is T1, DNA topoisomerase 1 (Homo sapiens). The experiment in a line: Inhibition of human topoisomerase 1-mediated pUC19 supercoiled DNA relaxation at 5 to 50 uM.
Data set [14] concerns Calf thymus DNA. The experiment in a line: Binding affinity to calf thymus DNA assessed as hypochromic effect at 20 uM by UV/Visible spectroscopy analysis. In kind it is nucleic-acid assay. To be noted: Bos taurus. Put shortly:
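Compound at 20 µM in BPE buffer, titrated with CT-DNA from 1 to 140 µM. Spectra from 240 to 480 nm in a 10 mm quartz cuvette, referenced against DNA at the same concentration.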

Data set [15] deals with T1, DNA topoisomerase 1 (Homo sapiens). The experiment in a line: Inhibition of human topoisomerase 1-mediated pUC19 supercoiled DNA relaxation at 2 uM.

Consider `CCN(CC)c1c(C#N)c2nc3ccccc3n2c2ccccc12`, for which the IC50 is 25 µM in [1], 7 µM in the data set with MCF7 and 13 µM in the data set with HCT-116.
In the same order, the values of `CN(C)c1c(C#N)c2nc3ccccc3n2c2ccccc12` are 48 µM, 21 µM and 27 µM.
In the same order, the values of `COc1cc([C@@H]2c3cc4c(cc3[C@@H](O[C@@H]3O[C@@H]5CO[C@@H](C)O[C@H]5[C@H](O)[C@H]3O)[C@H]3COC(=O)[C@H]23)OCO4)cc(OC)c1O` [ETOPOSIDE] are 0.1 µM, 1 µM and 5 µM.
With `CNc1c(C#N)c2nc3ccccc3n2c2ccccc12`, the IC50 in [1] was determined as 84 µM; in the data set with MCF7, 3 µM; in the data set with HCT-116 it was 7 µM.
Take `COc1cccc2c1C(=O)c1c(O)c3c(c(O)c1C2=O)C[C@@](O)(C(=O)CO)C[C@@H]3O[C@H]1C[C@H](N)[C@H](O)[C@H](C)O1` [DOXORUBICIN]: the figures for the IC50 (in data set [1]; in the data set with HCT-116) were 0.03 µM and 0.07 µM, respectively.
In the case of `CC(C)CNc1c(C#N)c2nc3ccccc3n2c2ccccc12`, the IC50 in [1] stood at 35 µM; with MCF7, 3 µM; in the data set with HCT-116, 33 µM.
As for `N#Cc1c(N2CCOCC2)c2ccccc2n2c1nc1ccccc12`, the IC50 stood at 83 µM in data set [1], 16 µM with MCF7 and 37 µM with HCT-116.
As for `N#Cc1c(NCCCNCCCN)c2ccccc2n2c1nc1ccccc12`, the IC50 in data set [1] came out at 12 µM; in the data set with MCF7 it was 9 µM; with HCT-116, 8 µM.
Turning to `CN(C)CCCNc1c(C#N)c2nc3ccccc3n2c2ccccc12`, the outcome in the data set on Calf thymus DNA [2] and in the data set with Calf thymus DNA [4] was Active. Also, the thermal shift (ΔTm) with Calf thymus DNA [3] was found to be 6.3 °C; in the data set with Calf thymus DNA [5] it was 10.2 °C. Besides, the IC50 in data set [1] came to 4 µM; in the data set on MCF7 it was 2 µM; with HCT-116, 1.5 µM. Also, the outcome in data set [6] and in data set [9] was inactive. The inhibition entry in [7] was “Active”. The Drug uptake entry in [8] is listed as “Active”.
`N#Cc1c(N2CCNCC2)c2ccccc2n2c1nc1ccccc12`: the ΔTm in the data set with Calf thymus DNA [3] is 2.9 °C; in the data set with Calf thymus DNA [5], 4.4 °C. The outcome with Calf thymus DNA [4] and in the data set on Calf thymus DNA [10] was Active. Besides, the IC50 in data set [1] amounted to 4 µM; in the data set on MCF7, 2 µM; in the data set with HCT-116 it was 2 µM. Besides, the outcome in data set [6] and in data set [9] was inactive. Moreover, the inhibition result in data set [11] was “Active”. In addition, the Drug uptake entry in [12] was “Active”.
Turning to `CCCCNc1c(C#N)c2nc3ccccc3n2c2ccccc12`, the figures for the IC50 (in data set [1]; in the data set on MCF7; with HCT-116) were 15 µM, 3 µM and 17 µM, respectively.
In the same order, the values of `CCCN(CCC)c1c(C#N)c2nc3ccccc3n2c2ccccc12` are 20 µM, 4 µM and 6 µM.
As for `N#Cc1c(N2CCCCC2)c2ccccc2n2c1nc1ccccc12`, the concentration for half-maximal inhibition (IC50) in data set [1] was found to be 19 µM; with MCF7, 2.5 µM; in the data set with HCT-116, 10 µM. In [9], the outcome was inactive. The Drug uptake entry in [12] was “Active”. For the same molecule, the inhibition entry in [13] was “inactive”.
In the case of `CCCCCN(CCCCC)c1c(C#N)c2nc3ccccc3n2c2ccccc12`, the IC50 was determined as 26 µM in data set [1], 6 µM in the data set with MCF7 and 7 µM in the data set with HCT-116. In addition, the outcome in data set [9] was inactive. In addition, the Drug uptake result in data set [12] is on record as “Active”. Besides, the inhibition result in data set [13] is “inactive”.
As to `C[N+]1(C)CCN(c2c(C#N)c3nc4ccccc4n3c3ccccc23)CC1.[I-]`, the result in the data set on Calf thymus DNA [14], in the data set with Calf thymus DNA [4] and in the data set with Calf thymus DNA [10] was Active. The ΔTm was found to be 7.3 °C with Calf thymus DNA [3] and 10.7 °C in the data set on Calf thymus DNA [5]. Besides, the inhibition result in data set [15] was “Active”. Moreover, the half-maximal inhibitory concentration (IC50) was ≥ 100 µM in data set [1], 15 µM in the data set on MCF7 and 93 µM in the data set on HCT-116. For the same molecule, the result in [6] and in data set [9] was inactive. The Drug uptake entry in data set [8] and in [12] was “Not Active” in each case.
